Data: PMC3483595 (ChemMedChem, 2012)
Values after ≈ are worked out from the molar mass of the structure shown. Values joined by “and” are separate entries in the source; they are usually repeats but may differ in a detail not shown here. Equal values may be shown once. Read-outs that look alike come from different tables or passages of the source.

Tests used:
[1] = tested on: E. coli MC4100; assay: Plate assay of bacterial growth; format: cell-based; settings: wild-type, overnight incubation
Outline: (§1)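 Exponential-phase cells (OD600 0.5) were mixed into LB with 0.2% glucose and 0.75% soft agar and poured as a lawn. Test compound (1 µL; water- or DMSO-dissolved) was spotted on the set surface and plates were incubated overnight at 37°C. The MIC was the concentration giving a clear growth-inhibition zone relative to the surrounding lawn.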

[2] = tested on: B. subtilis 168; assay: Plate assay of bacterial growth; format: cell-based; settings: for MIC, B. subtilis 168: plate assay, overnight incubation
Outline: as §1

[3] = target: T1, EcSecA translocation ATPase (Escherichia coli, UniProt P10408); assay: Translocation ATPase assay of SecA with membrane and proOmpA; format: biochemical; settings: read-out: IC50, EcSecA translocation ATPase
Outline: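 Purified full-length E. coli SecA (1.5 µg per 50 µL) was combined with 3 µg urea-washed BA13 membrane plus 1 µg purified proOmpA precursor. Reaction: 1.2 mM ATP, ovalbumin, Tris-HCl pH 7.6, KCl, NH4Cl, Mg(OAc)2, DTT, 40°C within the linear range. Released phosphate was read at 660 nm and expressed as % remaining activity versus control; at least triplicate.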

[4] = target: BsSecA intrinsic ATPase (Bacillus subtilis, UniProt P28366); assay: Intrinsic ATPase assay of full-length BsSecA; format: biochemical; settings: read-out: IC50, BsSecA intrinsic ATPase; full-length B. subtilis SecA
Outline: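 Full-length B. subtilis SecA was overexpressed from pT7div and purified, then used at 1.5 µg per 50 µL reaction in solution without membranes. Phosphate release was read at 660 nm and expressed as % remaining activity versus control; at least triplicate.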

[5] = target: F1F0-ATPase (Escherichia coli, UniProt P0ABB0+P0ABB4); assay: F1F0-proton ATPase activity assay; format: biochemical; settings: read-out: IC50, F1F0-ATPase; E. coli F1F0-proton ATPase in liposomes
Outline: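 F1F0-ATPase from E. coli KY7485 membranes was partially purified by sucrose gradient and reconstituted into liposomes by dialysis. Released phosphate was read photometrically at 660 nm. Activity was expressed as % of the no-inhibitor control; at least triplicate.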

[6] = tested on: E. coli NR698; assay: Plate assay of bacterial growth; format: cell-based; settings: for MIC, E. coli NR698: plate assay, leaky mutant, overnight incubation
[7] = tested on: SecA-dependent protein translocation; assay: SecA-dependent in vitro translocation of proOmpA into membrane vesicles; format: biochemical, E. coli; settings: read-out: IC50, in vitro translocation of proOmpA into membrane vesicles; 35S-labeled proOmpA
[8] = target: EcSecA membrane ATPase (Escherichia coli, UniProt P10408); assay: Membrane ATPase assay of SecA with urea-washed BA13 membrane; format: biochemical; settings: read-out: IC50, EcSecA membrane ATPase
Outline: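 Purified full-length E. coli SecA (1.5 µg per 50 µL) was combined with 3 µg urea-washed membrane from E. coli BA13 (MC4100 secA13(am) supF(ts)). Phosphate was read at 660 nm and expressed as % of the no-inhibitor control; at least triplicate.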

[9] = tested on: SecA ATPase; assay: Kinetic experiments versus ATP; format: biochemical; settings: low ATP concentrations, data not shown
[10] = target: EcN68 SecA ATPase (Escherichia coli, UniProt P10408); assay: biochemical; format: biochemical
[11] = tested on: E. coli NR698; assay: Liquid culture growth assay; format: cell-based; settings: 50 µM, data not shown
[12] = tested on: B. subtilis 168; assay: Bactericidal effect assay; format: cell-based; settings: 100 µM, one-hour treatment, exponential-phase cells
Outline: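 Exponential-phase cultures (OD600 0.5) in LB with 0.2% glucose were exposed to test compound, with water as the control, for 1 h at 37°C. Cultures were serially diluted and spread on LB plates. Surviving CFU were counted after overnight growth at 37°C, and the effect was expressed as the drop in log CFU. At least triplicate; standard error of the mean.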

[13] = tested on: E. coli NR698; assay: Bactericidal effect assay; format: cell-based; settings: 100 µM, one-hour treatment, exponential-phase cells
[14] = target: T1, EcSecA translocation ATPase; settings: read-out: IC50, translocation ATPase of SecA; cited from earlier work
[15] = tested on: SecA-dependent protein translocation; settings: read-out: IC50, in vitro protein translocation; cited from earlier work
[16] = cited from earlier work

Sequence of BsSecA intrinsic ATPase (P28366 whole entry): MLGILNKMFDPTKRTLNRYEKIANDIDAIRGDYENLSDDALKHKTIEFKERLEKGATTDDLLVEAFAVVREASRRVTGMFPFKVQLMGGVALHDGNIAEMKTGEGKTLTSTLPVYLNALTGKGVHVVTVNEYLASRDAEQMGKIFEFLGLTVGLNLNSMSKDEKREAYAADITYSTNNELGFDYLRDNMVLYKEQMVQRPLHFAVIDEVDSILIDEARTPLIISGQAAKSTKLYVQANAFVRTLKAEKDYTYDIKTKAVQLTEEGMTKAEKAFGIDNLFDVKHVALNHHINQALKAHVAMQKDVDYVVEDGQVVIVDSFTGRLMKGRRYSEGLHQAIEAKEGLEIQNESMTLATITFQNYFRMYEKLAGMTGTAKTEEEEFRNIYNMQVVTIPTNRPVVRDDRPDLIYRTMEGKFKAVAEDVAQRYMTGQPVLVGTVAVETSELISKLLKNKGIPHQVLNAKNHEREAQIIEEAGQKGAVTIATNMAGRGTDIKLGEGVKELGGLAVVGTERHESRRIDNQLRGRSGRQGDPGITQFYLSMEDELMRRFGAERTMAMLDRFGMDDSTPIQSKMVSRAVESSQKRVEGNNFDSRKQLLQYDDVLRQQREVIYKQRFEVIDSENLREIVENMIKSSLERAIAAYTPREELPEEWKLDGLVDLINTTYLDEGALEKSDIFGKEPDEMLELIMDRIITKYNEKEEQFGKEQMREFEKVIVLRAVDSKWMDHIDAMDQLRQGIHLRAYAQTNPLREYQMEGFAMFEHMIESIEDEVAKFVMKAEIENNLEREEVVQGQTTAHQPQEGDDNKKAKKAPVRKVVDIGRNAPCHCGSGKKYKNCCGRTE
Sequence of EcN68 SecA ATPase (P10408 1-610): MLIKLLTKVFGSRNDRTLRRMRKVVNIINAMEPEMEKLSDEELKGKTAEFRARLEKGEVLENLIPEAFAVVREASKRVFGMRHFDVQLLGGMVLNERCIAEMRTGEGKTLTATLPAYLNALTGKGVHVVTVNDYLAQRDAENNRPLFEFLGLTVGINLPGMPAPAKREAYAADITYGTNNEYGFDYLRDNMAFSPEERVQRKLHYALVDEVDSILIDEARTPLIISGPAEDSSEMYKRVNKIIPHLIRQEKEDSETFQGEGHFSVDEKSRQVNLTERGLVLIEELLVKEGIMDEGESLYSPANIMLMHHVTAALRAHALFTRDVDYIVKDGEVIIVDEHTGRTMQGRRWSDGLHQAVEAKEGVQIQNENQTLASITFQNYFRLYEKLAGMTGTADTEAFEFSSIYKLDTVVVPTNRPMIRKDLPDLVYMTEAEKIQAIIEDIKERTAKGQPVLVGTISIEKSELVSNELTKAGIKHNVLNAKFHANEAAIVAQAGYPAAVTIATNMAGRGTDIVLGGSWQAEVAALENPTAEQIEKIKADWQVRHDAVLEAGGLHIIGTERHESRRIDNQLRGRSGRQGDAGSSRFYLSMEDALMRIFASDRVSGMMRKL
T1 sequence (P10408 whole entry): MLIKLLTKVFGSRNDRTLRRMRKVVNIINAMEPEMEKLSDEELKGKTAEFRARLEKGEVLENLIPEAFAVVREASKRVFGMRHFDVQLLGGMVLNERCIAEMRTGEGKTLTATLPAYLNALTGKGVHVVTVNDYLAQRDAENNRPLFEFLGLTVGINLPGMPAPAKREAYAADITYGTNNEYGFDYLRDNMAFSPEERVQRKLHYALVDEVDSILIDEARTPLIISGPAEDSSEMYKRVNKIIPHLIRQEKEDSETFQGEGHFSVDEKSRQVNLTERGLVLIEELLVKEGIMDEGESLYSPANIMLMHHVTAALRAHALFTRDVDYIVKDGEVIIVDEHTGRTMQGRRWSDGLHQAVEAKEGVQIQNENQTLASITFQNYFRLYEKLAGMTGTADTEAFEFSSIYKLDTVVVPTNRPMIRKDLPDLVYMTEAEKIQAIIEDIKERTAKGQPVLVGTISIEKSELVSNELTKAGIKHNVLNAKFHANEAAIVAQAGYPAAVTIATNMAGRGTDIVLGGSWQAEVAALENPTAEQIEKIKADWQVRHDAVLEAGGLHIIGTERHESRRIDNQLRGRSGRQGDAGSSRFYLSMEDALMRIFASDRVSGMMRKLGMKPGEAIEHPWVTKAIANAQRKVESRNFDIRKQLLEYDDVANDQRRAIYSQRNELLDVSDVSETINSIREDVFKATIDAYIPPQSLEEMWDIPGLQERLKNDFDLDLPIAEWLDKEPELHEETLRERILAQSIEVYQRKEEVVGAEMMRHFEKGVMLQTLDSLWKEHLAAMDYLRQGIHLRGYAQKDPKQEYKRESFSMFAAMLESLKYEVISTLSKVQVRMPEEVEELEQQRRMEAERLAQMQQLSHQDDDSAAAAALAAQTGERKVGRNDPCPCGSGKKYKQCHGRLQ
Sequence of EcSecA membrane ATPase (P10408 whole entry): as above

O=C([O-])c1ccccc1-c1c2ccc(=O)c(I)c-2oc2c(I)c([O-])ccc12.[Na+].[Na+] [DI, Diiodofluorescein]
MIC, E. coli MC4100 [1]: >3000 µM | MIC, B. subtilis 168 [2]: 1000 µM

O.O=C([O-])c1ccccc1-c1c2cc(I)c(=O)c(I)c-2oc2c(I)c([O-])c(I)cc12.[Na+].[Na+] [EB, Erythrosin B]
IC50 [3]: 10 µM | IC50 [4]: 70 µM | IC50 [5]: ~30 µM | MIC, E. coli NR698 [6]: 250 to 500 µM | MIC, E. coli MC4100 [1]: >10000 µM | MIC, B. subtilis 168 [2]: 250 to 500 µM | IC50 [7]: 4 µM | IC50 [8]: 12 µM | Mode of inhibition against ATP [9]: competitive inhibitors against ATP

O=C1OC2(c3ccccc31)c1cc(Br)c(O)c(Br)c1Oc1c2cc(Br)c(O)c1Br [EY, Eosin Y]
MIC ([6]; Escherichia coli, NR698, read-out: MIC, E. coli NR698): 1000 to 2500 µM (≈ 648 to 1620 µg/mL) | MIC ([2]; Bacillus subtilis, 168, read-out: MIC, B. subtilis 168): 2500 µM (≈ 1620 µg/mL) | IC50 [10]: 25 µM

O=C1OC2(c3cc(I)c(O)c(I)c3Oc3c2cc(I)c(O)c3I)c2c(Cl)c(Cl)c(Cl)c(Cl)c21 [RB, Rose Bengal]
Inhibition of growth in liquid culture [11]: completely inhibits | IC50 [4]: 7 µM | IC50 [5]: ~10 µM | MIC, E. coli NR698 [6]: 3.1 µM (≈ 3.02 µg/mL) | MIC, E. coli MC4100 [1]: >1000 µM | MIC, B. subtilis 168 [2]: 3.1 µM (≈ 3.02 µg/mL) | IC50 [7]: 0.25 µM and ~0.25 µM | Decrease of cell survival (CFU) [12]: ~8 log units | Mode of inhibition against ATP [9]: competitive inhibitors against ATP | Decrease of cell survival (CFU) [13]: about 10 log units

[N-]=[N+]=[N-].[Na+] [Sodium azide]
IC50 [14]: 5000 µM | IC50 [15]: 600 µM | Inhibition of the intrinsic ATPase of SecA ([10]; at concentrations as high as 10 mM, cf. Table 1 EcN68): not inhibited

C/C=C/[C@H]1C(C)=C[C@H]2C[C@H](C)[C@H](O)C[C@H]2[C@]1(C)/C=C(C)/C=C/C(=O)O [pannomycin]
MIC, antibacterial activity [16]: mM range

Dinitrofluorescein [DN]
MIC, E. coli NR698 [6]: 10000 to 20000 µM | MIC, B. subtilis 168 [2]: 10000 µM
